Measurements reported in ChEMBL document CHEMBL1124920, “cis-diamineplatinum (II) complexes containing phosphono carboxylate ligands as antitumor agents” (J Med Chem, 1990).

How the values were obtained:
[1] = tested on: Mus musculus; experiment: Number of surviving CFW mice bearing Sarcoma 180 ascites (S180a) (6 mice treated i.p.); format: functional, organism-based
How it was run: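 Female CFW mice (18-25 g) implanted ip with 2 × 10^6 S180 ascites cells on day 0. Compound given ip in 0.5 mL water on day 1, adjusted to pH 7, six mice per dose. Vehicle and cisplatin control groups included. Run to twice control MST, survivors counted as dying that day. Read-out %ILS of MST; >50% active, maximum 100%.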

[2] = tested on: Mus musculus; experiment: Antitumor activity against CFW mice bearing Sarcoma 180 ascites (S180a) following i.p. administration.; format: functional, organism-based
How it was run: (§1)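 Female CFW mice (18-25 g) were implanted ip with 2 × 10^6 Sarcoma 180 ascites cells on day 0. Compound was given ip in 0.5 mL water on day 1, with six mice per dose. The run lasted twice the control MST, and survivors were counted as dying then. Activity is % ILS of MST; >50% counts as active, and the maximum is 100%.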

[3] = species: Mus musculus; experiment: Optimal dose in Sarcoma inoculated CFW mice.; format: functional, organism-based; how it was run: as §1
[4] = tested on: L1210; experiment: Antitumor activity (ip) against CDF1 mice bearing Leukemia L1210 cells; format: functional, organism-based; conditions: Mus musculus
How it was run: (§2)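 Female CDF1 mice (16-22 g) received 1 × 10^6 L1210 cells ip in 0.5 mL […] on day 0. Test compound was given in 0.5 mL water on day 1, with six mice per dose. The study ended at 3× the control mean survival time (MST), and survivors were scored as dying that day. ILS is the % increase in MST over controls; >25% counts as active, and the maximum possible is 200%.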

[5] = tested on: L1210; experiment: Optimal dose of the compound measured in mg/kg against CDF1 mice bearing L1210 leukemia cells.; format: functional, organism-based; conditions: Mus musculus; how it was run: as §2
[6] = tested on: L1210; experiment: Antitumor activity (ip) against CDF1 mice bearing Leukemia L1210 cells in 6 mice; format: functional, organism-based; conditions: Mus musculus
How it was run: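 Female CDF1 mice (16-22 g) inoculated ip with 1 × 10^6 L1210 cells in 0.5 mL […] on day 0. Compound given day 1 in 0.5 mL water, six mice per dose. Vehicle controls and cisplatin 8 mg/kg positive controls included. Run to 3× control MST, survivors scored as dying then. Read-out %ILS of MST; >25% active, maximum 200%.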

[7] = tested on: M5076; experiment: Optimum dose measured in mg/kg; format: functional, organism-based
[8] = tested on: M5076; experiment: Relative median time for tumors to reach 1 g in drug-treated groups and the control group (T-C in days); format: functional
How it was run: (§3)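 BDF1 mice of either sex (6-10 weeks) were implanted sc on day 0 with ~25 mg M5076 tumor fragments. Dosing was iv on days 5, 9, 13 and 17, with doses given per injection, in groups of eight. Study ended on day 75. Read-outs were % ILS of MST and T-C, the difference in median days for tumors to reach 1 g. Active means ILS ≥25% or T-C >13 days.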

[9] = tested on: M5076; experiment: Antitumor activity of the best % ILS of platinum-phospono carboxylate complex against subcutaneously implanted M5076 reticulum cell sarcoma; format: functional; how it was run: as §3

Row | Sequence | Survivors [1] | ILS [2] [%] | DOSE [3] [mg/kg] | ILS [4] [%] | DOSE [5] [mg/kg] | Survivors [6] | DOSE [7] | T-C [8] | ILS [9] [%]
1 | CARBOPLATIN | 4 | 95 | 120 | 90 | 80 | 0 |  |  | 
2 | CISPLATIN | 3 | 81 | 8 | 87 | 8 | 0 | 5 | 25 | 28
